Test results reported in ChEMBL document CHEMBL1122655, “Gamma-aminobutyric acid esters. 1. Synthesis, brain uptake, and pharmacological studies of aliphatic and steroid esters of gamma-aminobutyric acid” (J Med Chem, 1984).
“And” between values parts separate entries of the source, which are not always exact repeats. Equal entries are not always repeated.

How the values were obtained:
Mus musculus [1] = test: Uptake of the [14C]-compound in mouse liver 5 minutes after sc administration of 41 mg/kg.; format: functional; conditions: route subcutaneous
How it was run: (§1)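 Mice were given the 14C-labeled compound sc in 25% propylene glycol in water and killed at 5 min. Liver was removed, weighed and homogenized in 1% SDS in 6 M urea with 19 mM EDTA and 0.03 M phosphate, pH 7.4. Homogenate aliquots were counted by liquid scintillation, and uptake per gram of tissue was calculated. Mean ± SEM, n = 3.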

[2] = Partition coefficient in 1-octanol/water system; format: physicochemical
How it was run: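 1-Octanol/water partition coefficient determined with the U-14C-labeled esters, read by radioactivity.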

Mus musculus [3] = test: Uptake of the [14C]-compound in mouse brain 5 minutes after sc administration of 41 mg/kg.; format: functional; conditions: route subcutaneous
How it was run: (§2)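 [14C]-labeled ester injected sc into mice in 25% propylene glycol/water. At the stated time, brain and liver were homogenized in SDS/urea/EDTA phosphate solvent, pH 7.4, and counted by liquid scintillation. Uptake was calculated per gram tissue (nmol/g).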

Mus musculus [4] = test: Uptake of the [14C]-compound in mouse brain 15 minutes after sc administration of 41 mg/kg.; format: functional; conditions: route subcutaneous; how it was run: as §2
Mus musculus [5] = test: Brain penetration index is the ratio of the uptake in brain/liver X 100, 5 min after sc administration of 41 mg/kg of the [14C]-compound.; format: functional; conditions: route subcutaneous
How it was run: (§3)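 [14C]-labeled ester injected sc into mice in 0.5 mL of 25% propylene glycol in water, killed at 5 min. Brain and liver were weighed and homogenized in SDS/6 M urea/EDTA phosphate solvent, pH 7.4, then counted by liquid scintillation. BPI = [brain]/[liver] × 100. Means ± SEM, n = 3.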

Mus musculus [6] = test: Evaluation of General motor activity in mouse 60 mins postinjection (ip) of 16 mg/kg; format: functional
How it was run: (§4)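 Male BALB-c mice (18-24 g) given compound ip in 25% propylene glycol/water. Each was monitored singly for 60 min in an electronic activity monitor. Cumulative activity was expressed as % of vehicle control; mean ± SEM, n = 6, t test.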

[7] = Partition coefficient in 1-octanol/water system measured using radio active compounds; format: physicochemical
How it was run: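 1-Octanol/water partition coefficient, measured with the 14C-labeled compounds.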

Mus musculus [8] = test: Evaluation of General motor activity in mouse at dose 200 mg/kg; format: functional; how it was run: as §4
Mus musculus [9] = test: Anticonvulsant activity is the ability to increase the survival time of mouse ssubjected to bicuculline induced seizures at 24 hr after pretreament with compound (16 mg/kg, ip); format: functional
Rattus norvegicus [10] = organism: Rattus norvegicus; test: Enzymatic hydrolysis of cholesteryl [14C]-compound by Rat Brain Homogenate at 10 min; format: functional
How it was run: (§5)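 Cholesteryl-[14C]GABA ester (3 mg/mL) incubated at 37 °C with rat brain homogenate 10,000g supernatant (S1; 0.8 mg/mL protein). Aliquots were quenched with ethanol and run on silica TLC (CHCl3/MeOH/HOAc 18:6:1) to quantify unreacted substrate (nmol). Control was the initial substrate amount.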

Mus musculus [11] = test: Uptake of the [14C]-compound in mouse liver 180 min after sc administration of 24 mg/kg.; format: functional; conditions: route subcutaneous, in the assay text read “mouse brain” for “mouse liver”; how it was run: as §2
Mus musculus [12] = test: Brain penetration index is the ratio of the uptake in brain/liver X 100, 5 min after sc administration of 24 mg/kg of the [14C]-compound.; format: functional; conditions: route subcutaneous; how it was run: as §3
Mus musculus [13] = test: Uptake of the [14C]-compound in mouse liver 15 minutes after sc administration of 24 mg/kg.; format: functional; conditions: route subcutaneous, in the assay text read “mouse brain” for “mouse liver”; how it was run: as §2
Rattus norvegicus [14] = organism: Rattus norvegicus; test: Enzymatic hydrolysis of cholesteryl [14C]-compound by Rat Brain Homogenate at 60 min; format: functional; how it was run: as §5
Mus musculus [15] = test: Evaluation of General motor activity in mouse 60 mins postinjection (ip) of 33 mg/kg*; format: functional; how it was run: as §4
Mus musculus [16] = test: Anticonvulsant activity is the ability to delay the onset of bicuculline induced seizures in mouse at 24 hr after pretreament with compound (84 mg/kg, ip); format: functional
How it was run: (§6)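 Mice given test article ip 24 h before bicuculline (0.3 mg/kg sc). Latency to onset of generalized tonic-clonic seizures was recorded in seconds and expressed as % of saline control. Means ± SEM, n ≥ 6 per group.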

Rattus norvegicus [17] = organism: Rattus norvegicus; test: Enzymatic hydrolysis of cholesteryl [14C]-compound by Rat Brain Homogenate at 30 min; format: functional; how it was run: as §5
[18] = target: GABA-A receptor; anion channel; test: Inhibition of [3H]GABA binding to synaptic membranes from rat cerebellum; format: tissue-based
How it was run: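 [3H]GABA (15 nM) binding to rat cerebellum synaptic membranes. At least two concentrations above and below IC50, each at least in triplicate. IC50 was obtained by fitting linearized transformations of the data.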

Mus musculus [19] = test: Uptake of the [14C]-compound in mouse liver 5 minutes after sc administration of 24 mg/kg.; format: functional; conditions: route subcutaneous; how it was run: as §2
Mus musculus [20] = test: Anticonvulsant activity is the ability to increase the survival time of mouse ssubjected to bicuculline induced seizures at 24 hr after pretreament with compound (30 mg/kg, ip); format: functional
Mus musculus [21] = test: Anticonvulsant activity is the ability to delay the onset of bicuculline induced seizures in mouse at 24 hr after pretreament with compound (16 mg/kg, ip); format: functional; how it was run: as §6
Mus musculus [22] = test: Evaluation of General motor activity in mouse 60 mins postinjection (ip) of 10 mg/kg; format: functional; how it was run: as §4
Mus musculus [23] = test: Uptake of the [14C]-compound in mouse liver 60 minutes after sc administration of 24 mg/kg.; format: functional; conditions: route subcutaneous, in the assay text read “mouse brain” for “mouse liver”
Mus musculus [24] = test: Anticonvulsant activity is the ability to delay the onset of bicuculline induced seizures in mouse at 24 hr after pretreament with compound (30 mg/kg, ip); format: functional; how it was run: as §6
Mus musculus [25] = test: Uptake of the [14C]-compound in mouse brain 5 minutes after sc administration of 24 mg/kg.; format: functional; conditions: route subcutaneous; how it was run: as §2
Mus musculus [26] = test: Anticonvulsant activity is the ability to delay the onset of bicuculline induced seizures in mouse at 24 hr after pretreament with compound (3 mg/kg, ip); format: functional; how it was run: as §6
Mus musculus [27] = test: Evaluation of General motor activity in mouse 60 mins postinjection (ip) of 3 mg/kg; format: functional; how it was run: as §4
Mus musculus [28] = test: Anticonvulsant activity is the ability to increase the survival time of mouse ssubjected to bicuculline induced seizures at 24 hr after pretreament with compound (3 mg/kg, ip); format: functional
Mus musculus [29] = test: Anticonvulsant activity is the ability to delay the onset of bicuculline induced seizures in mouse at 24 hr after pretreament with compound (12mg/kg, ip); format: functional; how it was run: as §6
Mus musculus [30] = test: Evaluation of General motor activity in mouse 60 mins postinjection (ip) of 12 mg/kg; format: functional; how it was run: as §4
Mus musculus [31] = test: Anticonvulsant activity is the ability to increase the survival time of mouse ssubjected to bicuculline induced seizures at 24 hr after pretreament with compound (36 mg/kg, ip); format: functional
Mus musculus [32] = test: Anticonvulsant activity is the ability to increase the survival time of mouse ssubjected to bicuculline induced seizures at 24 hr after pretreament with compound (12 mg/kg, ip); format: functional
Mus musculus [33] = test: Anticonvulsant activity is the ability to delay the onset of bicuculline induced seizures in mouse at 24 hr after pretreament with compound (25 mg/kg, ip); format: functional; how it was run: as §6
Mus musculus [34] = test: Uptake of the [14C]-compound in mouse brain 5 minutes after sc administration of 90 mg/kg.; format: functional; conditions: route subcutaneous; how it was run: as §2
Mus musculus [35] = test: Anticonvulsant activity is the ability to increase the survival time of mouse ssubjected to bicuculline induced seizures at 24 hr after pretreament with compound (17mg/kg, ip); format: functional
Mus musculus [36] = test: Anticonvulsant activity is the ability to increase the survival time of mouse ssubjected to bicuculline induced seizures at 24 hr after pretreament with compound (25 mg/kg, ip); format: functional
Mus musculus [37] = test: Anticonvulsant activity is the ability to increase the survival time of mouse ssubjected to bicuculline induced seizures at 24 hr after pretreament with compound (50 mg/kg, ip); format: functional
Mus musculus [38] = test: Anticonvulsant activity is the ability to delay the onset of bicuculline induced seizures in mouse at 24 hr after pretreament with compound (17 mg/kg, ip); format: functional; how it was run: as §6
Mus musculus [39] = test: Anticonvulsant activity is the ability to delay the onset of bicuculline induced seizures in mouse at 24 hr after pretreament with compound (36 mg/kg, ip); format: functional; how it was run: as §6
Mus musculus [40] = test: Evaluation of General motor activity in mouse 60 mins postinjection (ip) of 36 mg/kg =; format: functional; how it was run: as §4
Mus musculus [41] = test: Uptake of the [14C]-compound in mouse brain 45 minutes after sc administration of 90 mg/kg.; format: functional; conditions: route subcutaneous; how it was run: as §2
Mus musculus [42] = test: Brain penetration index is the ratio of the uptake in brain/liver X 100, 5 min after sc administration of 90 mg/kg of the [14C]-compound.; format: functional; conditions: route subcutaneous; how it was run: as §3
Mus musculus [43] = test: Uptake of the [14C]-compound in mouse brain 15 minutes after sc administration of 90 mg/kg.; format: functional; conditions: route subcutaneous; how it was run: as §2
Mus musculus [44] = test: Uptake of the [14C]-compound in mouse liver 5 minutes after sc administration of 90 mg/kg.; format: functional; conditions: route subcutaneous; how it was run: as §1
Mus musculus [45] = test: Anticonvulsant activity is the ability to delay the onset of bicuculline induced seizures in mouse at 24 hr after pretreament with compound (50 mg/kg, ip); format: functional; how it was run: as §6
Mus musculus [46] = test: Evaluation of General motor activity in mouse 60 mins postinjection (ip) of 128 mg/kg; format: functional; how it was run: as §4
Mus musculus [47] = test: Uptake of the [14C]-compound in mouse brain 5 minutes after sc administration of 74 mg/kg.; format: functional; conditions: route subcutaneous; how it was run: as §2
Mus musculus [48] = test: Evaluation of General motor activity in mouse 60 mins postinjection (ip) of 60 mg/kg; format: functional; how it was run: as §4
Mus musculus [49] = test: Uptake of the [14C]-compound in mouse liver 5 minutes after sc administration of 74 mg/kg.; format: functional; conditions: route subcutaneous; how it was run: as §1
Mus musculus [50] = test: Brain penetration index is the ratio of the uptake in brain/liver X 100, 5 min after sc administration of 74 mg/kg of the [14C]-compound.; format: functional; conditions: route subcutaneous; how it was run: as §3

C[C@@H]1CC2C3CCC4=CC(=O)C=CC4(C)C3(F)C(O)CC2(C)C1(O)C(=O)COC(=O)CCCN (some centres not stated)
Liver concentration (Mus musculus [1]): 10.8 nmol/g
K [2]: 0.9
Brain concentration (Mus musculus [3]): 8.7 nmol/g
Brain concentration (Mus musculus [4]): 21.5 nmol/g
Brain penetration index (Mus musculus [5]): 81%
Motor activity (Mus musculus [6]): 94

NCCCC(=O)O [GAMMA-AMINOBUTYRIC ACID]
K [7]: 0.004
Motor activity (Mus musculus [8]): 100

CC(C)CCCC(C)C1CCC2C3CC=C4CC(OC(=O)CCCN)CCC4(C)C3CCC12C (configuration not stated)
Survival time (Mus musculus [9]): 101 and 109
Amount of unreacted substrate (Rattus norvegicus [10]): 53
Brain concentration (Mus musculus [11]): 0.6 nmol/g
K [2]: 110
Brain penetration index (Mus musculus [12]): 25%
Brain concentration (Mus musculus [13]): 0.67 nmol/g
Amount of unreacted substrate (Rattus norvegicus [14]): 34.5
Motor activity (Mus musculus [15]): 15
Onset seizure (Mus musculus [16]): 137
Amount of unreacted substrate (Rattus norvegicus [17]): 43.5
IC50 [18]: 10 µM
Liver concentration (Mus musculus [19]): 0.69 nmol/g
Survival time (Mus musculus [20]): 104
Onset seizure (Mus musculus [21]): 129
Motor activity (Mus musculus [22]): 49
Brain concentration (Mus musculus [23]): 0.79 nmol/g
Onset seizure (Mus musculus [24]): 130
Brain concentration (Mus musculus [25]): 0.17 nmol/g
Onset seizure (Mus musculus [26]): 120
Motor activity (Mus musculus [27]): 67
Survival time (Mus musculus [28]): 95

CC/C=C/C/C=C/C/C=C/CCCCCCCCOC(=O)CCCN
Onset seizure (Mus musculus [29]): 102
Motor activity (Mus musculus [30]): 90
Survival time (Mus musculus [31]): 62
Survival time (Mus musculus [32]): 118
Onset seizure (Mus musculus [33]): 78
Brain concentration (Mus musculus [34]): 3.5 nmol/g
Survival time (Mus musculus [35]): 111
Survival time (Mus musculus [36]): 68
Survival time (Mus musculus [37]): 63
Onset seizure (Mus musculus [38]): 73
Onset seizure (Mus musculus [39]): 50
Motor activity (Mus musculus [40]): 74
Brain concentration (Mus musculus [41]): 24.9 nmol/g
IC50 [18]: 40 µM
Brain penetration index (Mus musculus [42]): 2%
Brain concentration (Mus musculus [43]): 11 nmol/g
Liver concentration (Mus musculus [44]): 142 nmol/g
Onset seizure (Mus musculus [45]): 40

CCCCOC(=O)CCCN
Motor activity (Mus musculus [46]): 83
Brain concentration (Mus musculus [47]): 19.2 nmol/g
Motor activity (Mus musculus [48]): 89
Liver concentration (Mus musculus [49]): 28 nmol/g
Brain penetration index (Mus musculus [50]): 74%
